Measurements of several laboratories.
Compare with care: the assays were run in different laboratories.
Cell line: MM1.S
Effect on: cell growth or viability

With CC(C)C[C@H](NC(=O)[C@H](Cc1ccccc1)NC(=O)c1cnccn1)B(O)O the EC50 was 1.5 nM (ATP luminescence).
The IC50 of CCOC(=O)C1=C(C)NC(=S)NC1c1cccc(O)c1 (centres unmarked) is reported as 144000 nM (ATP luminescence; 72 h).
With O=C(C[C@@H](C(F)F)n1ccc(F)n1)N1CCC(O)(Cn2cnc3c(cnn3-c3ccc(F)cc3)c2=O)CC1 the IC50 was 33 nM (ATP luminescence; 5 days).
For CCS(=O)(=O)Nc1ccc(Oc2ccc(Cl)cc2)c(-c2cn(C)c(=O)c3ccccc23)c1, the IC50 was 3.5 nM (resazurin; 72 h).
With CON(C)C(=O)N1N=C(c2cc(F)ccc2F)S[C@@]1(CCCN)c1ccccc1 the IC50 was 4.9 nM (ATP luminescence; 72 h).
C=CC(=O)N1CCC[C@@H](n2nc(-c3ccc(Oc4ccccc4)cc3)c3c(N)ncnc32)C1 gave a GI50 of 7560 nM (48 h).
For CC(C)C[C@H](NC(=O)[C@H](Cc1ccccc1)NC(=O)c1cnccn1)B(O)O, the IC50 was 15 nM (ATP luminescence; 48 h).
N[C@@H]1CCCN(c2c(/C=C3\SC(=O)NC3=O)cccc2-c2ccccc2)C1 gave a GI50 of 711 nM (thymidine uptake; 72 h).
